Test results as given in ChEMBL document CHEMBL4190394, “Discovery of Novel Pazopanib-Based HDAC and VEGFR Dual Inhibitors Targeting Cancer Epigenetics and Angiogenesis Simultaneously” (J Med Chem, 2018).
The source made the active and inactive calls. The calls are words filed in the database; no cut-off is given here.

Columns and labels:
PC-3 = assay: Antiproliferative activity against human PC3 cells after 72 hrs by MTT assay; format: functional, cell-based; details: PC-3, 72 h
K562 = assay: Antiproliferative activity against human K562 cells after 72 hrs by MTT assay; format: functional, cell-based; details: K562, 72 h
MOLT-4 = assay: Antiproliferative activity against human MOLT4 cells after 72 hrs by MTT assay; format: functional, cell-based; details: MOLT-4, 72 h
[1] = target: T1, Vascular endothelial growth factor receptor 2 (Homo sapiens, UniProt P35968); assay: Inhibition of VEGFR-2 (unknown origin) at 0.2 uM after 40 mins by kinase-Glo assay relative to control
Outline: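 VEGFR-2 tested at a single 200 nM concentration in a Kinase-Glo assay. Compound, kinase, substrate and ATP incubated 40 min at room temperature, then Kinase-Glo reagent added for 15 min and luminescence read. Inhibition rate reported. Replicates n ≥ 2.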

KG-1 = assay: Antiproliferative activity against human KG1 cells after 72 hrs by MTT assay; format: functional, cell-based; details: KG-1, 72 h
Histone deacetylase = format: protein assay, Homo sapiens
HEL = assay: Antiproliferative activity against human HEL cells after 72 hrs by MTT assay; format: functional, cell-based
HT-1080 = assay: Antiproliferative activity against human HT1080 cells after 72 hrs by MTT assay; format: functional, cell-based; details: HT-1080, 72 h
HUVEC = assay: Antiangiogenic activity in human HUVEC cells assessed as reduction in capillary-like tubular network formation at 0.1 uM after 6 hrs by phase-contrast microscopy; format: functional, cell-based
Outline: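 HUVECs trypsinized and seeded at 40000/well on Matrigel polymerized 0.5 h at 37 °C. Cells held 6 h at 37 °C in M199 with 5% FBS, with compound or DMSO. Tube formation viewed and photographed by phase-contrast microscopy at 200 magnification. Three independent experiments.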

AGS = assay: Antiproliferative activity against human AGS cells after 72 hrs by MTT assay; format: functional, cell-based
HT-29 [2] = assay: Antiproliferative activity against human HT-29 cells after 72 hrs by MTT assay; format: functional, cell-based; details: HT-29, 72 h
HeLa = assay: Antiproliferative activity against human HeLa cells after 72 hrs by MTT assay; format: functional, cell-based
[3] = target: T1, Vascular endothelial growth factor receptor 2; assay: Inhibition of VEGF-stimulated VEGFR2 phosphorylation in human HUVEC cells at 100 nM preincubated for 2 hrs followed by VEGF stimulation by Western blot analysis; format: cell-based
Outline: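 HUVECs pretreated 2 h with compound or DMSO, then stimulated with VEGF (50 ng/ml). Cells lysed in ice-cold RIPA and protein measured by BCA. Lysates run on SDS-PAGE and immunoblotted for phospho-VEGFR-2, with total VEGFR-2 as loading control. Detection by ECL.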

MDA-MB-231 = assay: Antiproliferative activity against human MDA-MB-231 cells after 72 hrs by MTT assay; format: functional, cell-based; details: MDA-MB-231, 72 h
ACHN = assay: Antiproliferative activity against human ACHN cells after 72 hrs by MTT assay; format: functional, cell-based
Thoracic aorta = assay: Antiangiogenic activity in Sprague-Dawley rat thoracic aorta ring assessed as reduction in micro-vessel growth at 5 uM treated every day for 6 days by matrigel-based inverted microscopic analysis relative to control; format: functional, tissue-based
Outline: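 Aortas taken from 4–6-week-old Sprague–Dawley rats, cut into 1-mm rings and embedded in Matrigel. Rings held 30 min at 37 °C, 5% CO2, then treated daily for 6 days with compound or 0.5% DMSO vehicle. Microvessel outgrowth photographed on day 7 at ×200. Three independent experiments.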

HT-29 [4] = assay: Antitumor activity against human HT-29 cells xenografted in BALB/c nu mouse assessed as tumor growth inhibition at 50 mg/kg, po administered for 25 consecutive days measured every 3 days during compound dosing relative to control; format: functional; details: HT-29, po, read-out: TGI
Outline: (§1)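 HT-29 cells (1×10^7) implanted s.c. in right flank of male BALB/c-nu mice aged 5–6 weeks. At about 100 mm³ (day 10), mice randomized 6 per group and dosed orally for 25 consecutive days. Controls received PBS with 5% DMSO. T/C is mean RTV (Vt/V0) treated over control. TGI taken from final tumor weights. Student's two-tailed t test.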

HT-29 [5] = assay: Antitumor activity against human HT-29 cells xenografted in BALB/c nu mouse assessed as tumor growth level at 50 mg/kg, po administered for 25 consecutive days measured every 3 days during compound dosing relative to control; format: functional; outline: as §1
Histone deacetylase 2 = Histone deacetylase 2 (Homo sapiens, UniProt Q92769)
Histone deacetylase 1 = Histone deacetylase 1 (Homo sapiens, UniProt Q13547); assay: Inhibition of HDAC1 (unknown origin) using fluorogenic substrate preincubated for 5 mins followed by substrate addition measured after 30 mins by fluorescence-based assay
Histone deacetylase 3 = Histone deacetylase 3 (Homo sapiens, UniProt O15379)
Histone deacetylase 8 = Histone deacetylase 8 (Homo sapiens, UniProt Q9BY41); assay: Inhibition of HDAC8 (unknown origin) using fluorogenic Boc-Lys(trifluoroacetyl)-AMC as substrate preincubated for 5 mins followed by substrate addition measured after 30 mins by fluorescence-based assay
[6] = target: Protein deacetylase HDAC6 (Homo sapiens, UniProt Q9UBN7); assay: Inhibition of HDAC6 (unknown origin) using fluorogenic Boc-Lys(acetyl)-AMC as substrate preincubated for 5 mins followed by substrate addition measured after 30 mins by fluorescence-based assay
Protein deacetylase HDAC6, sequence (Q9UBN7 whole entry): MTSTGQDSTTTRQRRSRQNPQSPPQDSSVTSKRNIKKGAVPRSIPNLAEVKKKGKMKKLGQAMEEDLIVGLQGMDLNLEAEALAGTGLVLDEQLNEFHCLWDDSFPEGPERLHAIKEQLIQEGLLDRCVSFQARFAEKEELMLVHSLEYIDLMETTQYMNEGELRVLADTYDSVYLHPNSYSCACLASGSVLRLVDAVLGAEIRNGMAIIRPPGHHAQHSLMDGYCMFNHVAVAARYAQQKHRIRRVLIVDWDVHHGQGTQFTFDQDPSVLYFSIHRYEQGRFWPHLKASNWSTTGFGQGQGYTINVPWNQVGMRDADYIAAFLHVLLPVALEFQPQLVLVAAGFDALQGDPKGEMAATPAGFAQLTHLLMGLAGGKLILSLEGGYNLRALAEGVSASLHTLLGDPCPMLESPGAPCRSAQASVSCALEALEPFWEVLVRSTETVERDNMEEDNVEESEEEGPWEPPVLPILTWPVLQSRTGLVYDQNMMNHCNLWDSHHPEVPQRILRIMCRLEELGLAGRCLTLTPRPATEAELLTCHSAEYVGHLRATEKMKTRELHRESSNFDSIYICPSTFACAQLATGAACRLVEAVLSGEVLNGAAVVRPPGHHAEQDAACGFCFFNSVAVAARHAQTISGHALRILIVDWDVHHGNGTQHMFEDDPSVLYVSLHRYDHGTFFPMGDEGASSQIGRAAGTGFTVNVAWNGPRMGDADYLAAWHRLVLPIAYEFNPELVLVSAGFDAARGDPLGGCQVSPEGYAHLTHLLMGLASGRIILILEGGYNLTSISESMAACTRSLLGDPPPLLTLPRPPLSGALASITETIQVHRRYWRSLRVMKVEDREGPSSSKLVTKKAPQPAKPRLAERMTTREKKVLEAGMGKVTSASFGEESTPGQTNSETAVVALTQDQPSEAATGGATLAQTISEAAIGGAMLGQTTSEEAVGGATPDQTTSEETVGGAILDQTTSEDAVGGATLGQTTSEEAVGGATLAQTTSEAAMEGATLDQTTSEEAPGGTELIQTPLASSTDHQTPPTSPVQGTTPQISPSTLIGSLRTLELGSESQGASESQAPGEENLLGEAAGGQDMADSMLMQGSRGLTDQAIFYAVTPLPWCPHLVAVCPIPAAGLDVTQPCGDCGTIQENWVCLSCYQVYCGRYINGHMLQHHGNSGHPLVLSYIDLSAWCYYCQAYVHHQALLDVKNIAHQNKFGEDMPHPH

T1 sequence (P35968 whole entry): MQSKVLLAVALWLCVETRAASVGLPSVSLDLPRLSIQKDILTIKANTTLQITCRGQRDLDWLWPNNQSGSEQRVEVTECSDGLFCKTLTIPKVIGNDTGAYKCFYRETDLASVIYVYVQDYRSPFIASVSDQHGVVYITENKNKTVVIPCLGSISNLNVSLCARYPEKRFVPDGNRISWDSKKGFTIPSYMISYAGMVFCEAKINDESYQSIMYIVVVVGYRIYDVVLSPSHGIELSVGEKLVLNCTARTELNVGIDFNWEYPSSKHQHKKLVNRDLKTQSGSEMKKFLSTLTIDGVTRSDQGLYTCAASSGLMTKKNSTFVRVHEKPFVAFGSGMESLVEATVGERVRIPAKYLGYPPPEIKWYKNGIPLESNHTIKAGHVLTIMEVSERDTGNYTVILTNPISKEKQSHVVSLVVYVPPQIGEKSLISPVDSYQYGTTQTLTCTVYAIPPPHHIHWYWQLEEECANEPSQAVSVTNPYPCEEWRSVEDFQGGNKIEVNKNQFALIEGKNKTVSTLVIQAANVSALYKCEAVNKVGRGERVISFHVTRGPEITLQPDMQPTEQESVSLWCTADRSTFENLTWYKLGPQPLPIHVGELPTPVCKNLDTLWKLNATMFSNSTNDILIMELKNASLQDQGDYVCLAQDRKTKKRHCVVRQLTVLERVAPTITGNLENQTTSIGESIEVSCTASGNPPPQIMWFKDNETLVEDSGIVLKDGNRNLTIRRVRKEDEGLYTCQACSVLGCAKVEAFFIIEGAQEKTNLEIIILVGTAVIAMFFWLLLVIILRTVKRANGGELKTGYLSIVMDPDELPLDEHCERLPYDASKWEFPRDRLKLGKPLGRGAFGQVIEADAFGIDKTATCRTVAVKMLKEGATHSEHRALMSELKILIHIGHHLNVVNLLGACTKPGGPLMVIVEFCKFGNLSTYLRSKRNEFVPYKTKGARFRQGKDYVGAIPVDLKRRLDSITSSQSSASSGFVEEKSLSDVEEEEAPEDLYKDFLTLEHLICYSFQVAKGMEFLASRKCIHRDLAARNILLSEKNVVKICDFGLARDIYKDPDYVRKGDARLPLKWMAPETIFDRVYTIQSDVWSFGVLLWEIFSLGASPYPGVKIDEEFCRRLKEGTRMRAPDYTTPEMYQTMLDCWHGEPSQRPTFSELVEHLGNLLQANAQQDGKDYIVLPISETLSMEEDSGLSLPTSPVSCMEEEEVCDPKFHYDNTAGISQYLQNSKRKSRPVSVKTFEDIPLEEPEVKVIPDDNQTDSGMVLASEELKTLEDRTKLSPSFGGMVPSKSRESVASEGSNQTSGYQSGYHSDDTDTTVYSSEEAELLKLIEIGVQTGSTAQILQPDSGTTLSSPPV
Histone deacetylase 2, sequence (Q92769 whole entry): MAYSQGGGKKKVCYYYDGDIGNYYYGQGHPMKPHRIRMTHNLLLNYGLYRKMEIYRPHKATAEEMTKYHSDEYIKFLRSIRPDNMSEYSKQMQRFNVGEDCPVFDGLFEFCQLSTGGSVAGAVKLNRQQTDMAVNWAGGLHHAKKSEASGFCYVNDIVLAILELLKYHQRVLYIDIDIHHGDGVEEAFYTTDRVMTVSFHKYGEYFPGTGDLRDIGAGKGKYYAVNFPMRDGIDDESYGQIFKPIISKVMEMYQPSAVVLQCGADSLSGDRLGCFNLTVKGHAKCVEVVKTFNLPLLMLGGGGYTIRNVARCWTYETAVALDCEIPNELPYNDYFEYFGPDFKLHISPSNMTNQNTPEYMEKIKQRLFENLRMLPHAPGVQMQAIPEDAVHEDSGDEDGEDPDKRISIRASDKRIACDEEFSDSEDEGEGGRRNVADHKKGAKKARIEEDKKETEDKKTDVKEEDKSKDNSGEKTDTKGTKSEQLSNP
Histone deacetylase 1, sequence (Q13547 whole entry): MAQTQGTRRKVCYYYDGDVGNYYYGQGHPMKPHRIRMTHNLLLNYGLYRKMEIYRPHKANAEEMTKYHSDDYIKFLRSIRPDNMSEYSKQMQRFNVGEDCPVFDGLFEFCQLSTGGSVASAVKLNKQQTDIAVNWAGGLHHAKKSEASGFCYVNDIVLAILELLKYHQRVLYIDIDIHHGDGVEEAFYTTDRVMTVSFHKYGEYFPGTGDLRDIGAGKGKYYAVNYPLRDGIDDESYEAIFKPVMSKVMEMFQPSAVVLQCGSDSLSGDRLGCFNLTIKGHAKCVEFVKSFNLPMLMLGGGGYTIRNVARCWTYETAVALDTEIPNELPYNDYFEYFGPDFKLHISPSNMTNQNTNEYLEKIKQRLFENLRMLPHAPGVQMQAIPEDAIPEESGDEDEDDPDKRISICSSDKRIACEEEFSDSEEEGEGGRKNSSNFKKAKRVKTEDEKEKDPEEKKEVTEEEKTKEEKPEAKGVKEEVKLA
Histone deacetylase 3, sequence (O15379 whole entry): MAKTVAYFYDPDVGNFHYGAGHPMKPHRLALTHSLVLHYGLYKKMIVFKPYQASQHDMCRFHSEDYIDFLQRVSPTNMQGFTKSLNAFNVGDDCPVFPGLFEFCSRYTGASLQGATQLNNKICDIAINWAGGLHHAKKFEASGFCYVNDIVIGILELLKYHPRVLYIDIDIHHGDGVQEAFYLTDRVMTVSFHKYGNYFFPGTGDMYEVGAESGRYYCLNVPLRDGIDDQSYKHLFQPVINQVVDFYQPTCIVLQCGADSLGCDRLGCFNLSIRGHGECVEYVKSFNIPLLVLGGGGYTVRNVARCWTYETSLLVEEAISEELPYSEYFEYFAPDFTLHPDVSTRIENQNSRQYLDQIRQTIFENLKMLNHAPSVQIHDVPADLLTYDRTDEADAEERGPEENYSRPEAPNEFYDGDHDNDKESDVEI
Histone deacetylase 8, sequence (Q9BY41 whole entry): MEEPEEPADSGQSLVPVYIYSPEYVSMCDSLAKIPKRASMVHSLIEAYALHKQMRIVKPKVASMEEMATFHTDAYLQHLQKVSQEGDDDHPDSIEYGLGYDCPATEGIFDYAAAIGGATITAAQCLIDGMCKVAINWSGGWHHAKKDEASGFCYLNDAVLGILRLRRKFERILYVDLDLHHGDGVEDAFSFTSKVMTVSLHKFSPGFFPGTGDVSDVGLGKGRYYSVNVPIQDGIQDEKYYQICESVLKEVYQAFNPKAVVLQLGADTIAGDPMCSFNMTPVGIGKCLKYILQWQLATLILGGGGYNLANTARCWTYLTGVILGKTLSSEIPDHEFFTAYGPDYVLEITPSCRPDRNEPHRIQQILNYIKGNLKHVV

Cc1c2ccc(N(C)c3ccnc(Nc4ccc(C(=O)NCCCCCC(=O)Nc5ccccc5N)cc4)n3)cc2nn1C
IC50 (PC-3): > 5 µM
IC50 (K562): 4.31 µM
IC50 (MOLT-4): 0.87 µM
inhibition [1]: 95%
IC50 (KG-1): 3.15 µM
IC50 (Histone deacetylase): 3 µM
IC50 (HEL): 2.06 µM

Cc1c2ccc(N(C)c3ccnc(Nc4cccc(/C=C/C(=O)NO)c4)n3)cc2nn1C
inhibition [1]: 97%
IC50 (Histone deacetylase): 3 µM

Cc1c2ccc(N(C)c3ccnc(Nc4cccc(C(=O)NO)c4)n3)cc2nn1C
inhibition [1]: 77%
IC50 (Histone deacetylase): > 20 µM

Cc1c2ccc(N(C)c3ccnc(Nc4ccc(C(=O)NCC(=O)Nc5ccccc5N)cc4)n3)cc2nn1C
inhibition [1]: 98%
IC50 (Histone deacetylase): > 20 µM

Cc1c2ccc(N(C)c3ccnc(Nc4ccc(C(=O)NCCCCCCCC(=O)NO)cc4)n3)cc2nn1C
IC50 (HT-1080): > 5 µM
IC50 (PC-3): 3.42 µM
IC50 (K562): 1.1 µM
IC50 (MOLT-4): 0.27 µM
inhibition [1]: 92%
IC50 (KG-1): 0.93 µM
IC50 (Histone deacetylase): 0.025 µM
IC50 (HEL): 1.04 µM

Cc1c2ccc(N(C)c3ccnc(Nc4ccc(C(=O)NCCCCC(=O)NO)cc4)n3)cc2nn1C
inhibition [1]: 94%
IC50 (Histone deacetylase): 0.68 µM

Cc1ccc(Nc2nccc(N(C)c3ccc4c(C)n(C)nc4c3)n2)cc1C(=O)NO
inhibition [1]: 74%
IC50 (Histone deacetylase): > 20 µM

Cc1c2ccc(N(C)c3ccnc(Nc4ccc(C(=O)NCCCCCC(=O)NO)cc4)n3)cc2nn1C
IC50 (HT-1080): > 5 µM
IC50 (PC-3): > 5 µM
IC50 (K562): 2.89 µM
IC50 (MOLT-4): 0.6 µM
inhibition [1]: 98%
IC50 (KG-1): 2.31 µM
IC50 (Histone deacetylase): 0.017 µM
IC50 (HEL): 2.56 µM

Cc1ccc(Nc2nccc(N(C)c3ccc4c(C)n(C)nc4c3)n2)cc1S(N)(=O)=O [PAZOPANIB]
Activity (HUVEC): Active
IC50 (AGS): > 5 µM
IC50 (HT-29 [2]): > 5 µM
IC50 (HT-1080): > 5 µM
IC50 (PC-3): > 5 µM
IC50 (HeLa): > 5 µM
inhibition [3]: Active
IC50 (MDA-MB-231): > 5 µM
IC50 (ACHN): > 5 µM
IC50 (K562): > 5 µM
IC50 (MOLT-4): > 5 µM
Activity (Thoracic aorta): Active
inhibition [1]: 95%
IC50 (KG-1): > 5 µM
inhibition in vivo at 50 mg/kg (HT-29 [4]): 44%
T/C (HT-29 [5]): 61%
IC50 (HEL): > 5 µM

Cc1c2ccc(N(C)c3ccnc(Nc4ccc(C(=O)NCCCCCCCC(=O)Nc5ccccc5N)cc4)n3)cc2nn1C
IC50 (AGS): > 5 µM
IC50 (HT-29 [2]): 2.96 µM
IC50 (Histone deacetylase 2): 1.26 µM
IC50 (HT-1080): > 5 µM
IC50 (PC-3): > 5 µM
IC50 (HeLa): 3.07 µM
IC50 (MDA-MB-231): 2.57 µM
IC50 (Histone deacetylase 1): 1.46 µM
IC50 (ACHN): 3.62 µM
IC50 (K562): 3.97 µM
IC50 (MOLT-4): 0.56 µM
inhibition [1]: 92%
IC50 (KG-1): 2.68 µM
IC50 (Histone deacetylase 3): 0.66 µM
IC50 (Histone deacetylase): 8.7 µM
IC50 (HEL): 0.49 µM

Nc1ccccc1NC(=O)c1ccc(CNC(=O)OCc2cccnc2)cc1 [ENTINOSTAT]
IC50 (AGS): 0.34 µM
IC50 (HT-29 [2]): 3.1 µM
IC50 (HT-1080): > 5 µM
IC50 (PC-3): > 5 µM
IC50 (HeLa): > 5 µM
inhibition [3]: inactive
IC50 (MDA-MB-231): 2.55 µM
IC50 (ACHN): 2.4 µM
IC50 (K562): 3.66 µM
IC50 (MOLT-4): 0.45 µM
IC50 (KG-1): > 5 µM
IC50 (HEL): 0.44 µM

Cc1ccc(Nc2nccc(N(C)c3ccc4c(C)n(C)nc4c3)n2)cc1C(=O)NCCCCCC(=O)NO
inhibition [1]: 87%
IC50 (Histone deacetylase): 0.82 µM

Cc1c2ccc(N(C)c3ccnc(Nc4ccc(C(=O)NCCCCC(=O)Nc5ccccc5N)cc4)n3)cc2nn1C
inhibition [1]: 94%
IC50 (Histone deacetylase): 15.1 µM

Cc1c2ccc(N(C)c3ccnc(Nc4ccc(C(=O)NCCCC(=O)NO)cc4)n3)cc2nn1C
inhibition [1]: 99%
IC50 (Histone deacetylase): 19.8 µM

Cc1c2ccc(N(C)c3ccnc(Nc4ccc(C(=O)NCCCCCCC(=O)Nc5ccccc5N)cc4)n3)cc2nn1C
IC50 (PC-3): > 5 µM
IC50 (K562): 4.15 µM
IC50 (MOLT-4): 1.15 µM
inhibition [1]: 93%
IC50 (KG-1): 3.14 µM
IC50 (Histone deacetylase): 5 µM
IC50 (HEL): 1.16 µM

Cc1c2ccc(N(C)c3ccnc(Nc4ccc(C(=O)NCCC(=O)Nc5ccccc5N)cc4)n3)cc2nn1C
inhibition [1]: 97%
IC50 (Histone deacetylase): > 20 µM

Cc1c2ccc(N(C)c3ccnc(Nc4cccc(C(=O)Nc5ccccc5N)c4)n3)cc2nn1C
inhibition [1]: 63%
IC50 (Histone deacetylase): 21.3 µM

Cc1c2ccc(N(C)c3ccnc(Nc4ccc(C(=O)NCC(=O)NO)cc4)n3)cc2nn1C
inhibition [1]: 95%
IC50 (Histone deacetylase): > 20 µM

Cc1c2ccc(N(C)c3ccnc(Nc4ccc(C(=O)NCCC(=O)NO)cc4)n3)cc2nn1C
inhibition [1]: 99%
IC50 (Histone deacetylase): > 20 µM

Cc1c2ccc(N(C)c3ccnc(Nc4ccc(/C=C/C(=O)NO)cc4)n3)cc2nn1C
IC50 (AGS): > 5 µM
IC50 (HT-29 [2]): 2.96 µM
IC50 (Histone deacetylase 2): 5.3 µM
IC50 (HT-1080): 3.25 µM
IC50 (PC-3): 1.6 µM
IC50 (HeLa): 4.93 µM
IC50 (Histone deacetylase 8): 2.89 µM
IC50 (MDA-MB-231): 2.59 µM
IC50 (ACHN): 3.85 µM
IC50 (K562): 1.66 µM
IC50 (MOLT-4): 0.59 µM
inhibition [1]: 95%
IC50 (KG-1): 1.02 µM
IC50 (Histone deacetylase): 1.4 µM
IC50 [6]: 1.03 µM
IC50 (HEL): 0.75 µM

Cc1c2ccc(N(C)c3ccnc(Nc4cccc(C(=O)NCCCCCC(=O)NO)c4)n3)cc2nn1C
inhibition [1]: 90%
IC50 (Histone deacetylase): 0.18 µM

Cc1c2ccc(N(C)c3ccnc(Nc4ccc(C(=O)NCCCC(=O)Nc5ccccc5N)cc4)n3)cc2nn1C
inhibition [1]: 96%
IC50 (Histone deacetylase): 19 µM

Cc1c2ccc(N(C)c3ccnc(Nc4ccc(C(=O)NO)cc4)n3)cc2nn1C
inhibition [1]: 99%
IC50 (Histone deacetylase): 11.3 µM
